In article PMC5616206 (Toxicology Reports, 2016):
Entries after “also recorded” stand apart in the source; their conditions may differ. Like-named read-outs stand apart in the source and are kept apart here.

Assays:
[1] = test system: Male and Female Hsd:ICR (CD-1) mice, bone marrow PCEs; experiment: In vivo micronucleus assay in mice, S9229
Procedure, shortened: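 Hsd:ICR (CD-1) mice were gavaged once with the test compound suspended in 1% methylcellulose (20 mL/kg) in both the range-finding and definitive phases. The definitive phase used 0, 500, 624, 1352 and 2000 mg/kg bw, 5/sex/group, with bone marrow sampled at 24 h. Additional vehicle, 1352 and 2000 groups were sampled at 48 h. Femoral marrow smears were stained with acridine orange and scored for mnPCEs and PCE/TE ratio. Cyclophosphamide 50 mg/kg was the positive control.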

[2] = Toxicokinetics of S9229 in the 28-day rat study; type: in vivo, Sprague-Dawley rats; settings: for AUC0-24hr Ratio / Cmax Ratio: vs 10 mg/kg dose; for AUC(0-t) / Cmax / Tmax / half-life: rat, plasma, po; for AUC(0-t): AUC0-24hr
[3] = test system: Primary human lymphocytes; settings: for dose with substantial toxicity (at least 50% reduction in mitotic index): preliminary toxicity test
[4] = In vitro metabolism by human liver microsomes; type: in vitro ADME; settings: S9229 incubation, relative to S9229 at time = 0
[5] = In vivo metabolism of S9229 in rats; design: species or system Sprague-Dawley rats; settings: rat plasma, 1 h time point, 100 mg/kg bw oral
[6] = In vitro metabolism by rat liver microsomes; type: in vitro ADME, Sprague-Dawley rat; settings: S9229 incubation, relative to S9229 at time = 0
[7] = Pharmacokinetics of S9229 in rats, single iv or oral dose; type: in vivo, Sprague-Dawley rats; settings: for AUC(0-t) / Cmax / Tmax / Vd / clearance / half-life / bioavailability: Sprague-Dawley, rat, plasma; for AUC0-24hr Ratio / Cmax Ratio: vs 10 mg/kg dose
Procedure, shortened: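 Sprague-Dawley rats, 4/sex, received a 1 mg/kg bw IV bolus in 1% ethanol in saline, with tail-vein sampling from 2 min to 8 h. Oral groups (3/sex/group) were gavaged once with 10, 30 or 100 mg/kg bw in 1% methylcellulose and sampled from 15 min to 24 h. Plasma was assayed for parent and metabolites.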

[8] = female, Sprague-Dawley (Crl:CD(SD)), 10 mg/kg, Day 1, 10 mg/kg bw, F
[9] = female, Sprague-Dawley (Crl:CD(SD)), 30 mg/kg, Day 1, 30 mg/kg bw, F
[10] = female, Sprague-Dawley (Crl:CD(SD)), 100 mg/kg, Day 1, 100 mg/kg bw, F
[11] = female, Sprague-Dawley (Crl:CD(SD)), 100 mg/kg, Day 28, 100 mg/kg bw, F
[12] = female, Sprague-Dawley [Crl:CD(SD)], 10 mg/kg, Day 28, 10 mg/kg bw, F
[13] = female, Sprague-Dawley [Crl:CD(SD)], 30 mg/kg, Day 28, 30 mg/kg bw, F
[14] = male, Sprague-Dawley (Crl:CD(SD)), 10 mg/kg, Day 1, 10 mg/kg bw, M
[15] = male, Sprague-Dawley (Crl:CD(SD)), 10 mg/kg, Day 28, 10 mg/kg bw, M
[16] = male, Sprague-Dawley (Crl:CD(SD)), 30 mg/kg, Day 1, 30 mg/kg bw, M
[17] = male, Sprague-Dawley (Crl:CD(SD)), 100 mg/kg, Day 1, 100 mg/kg bw, M
[18] = male, Sprague-Dawley (Crl:CD(SD)), 100 mg/kg, Day 28, 100 mg/kg bw, M
[19] = male, Sprague-Dawley [Crl:CD(SD)], 30 mg/kg, Day 28, 30 mg/kg bw, M
[20] = oral gavage 10 mg/kg bw, female
[21] = oral gavage 30 mg/kg bw, female
[22] = oral gavage 100 mg/kg bw, female

## COC[C@@H](CC(C)C)NC(=O)c1ccc(C)c(C)c1 [S9229, (R)-N-(1-methoxy-4-methylpentan-2-yl)-3,4-dimethylbenzamide]
[1]; 500, 624, 1352, 2000 mg/kg bw (oral)
  Micronucleus formation (in vivo), Result: neither clastogenic nor aneugenic; also recorded: Negative
[1]; preliminary dose range finding, oral, male and female mice
  well tolerated highest dose tested: 2000 mg/kg bw
[2]; Day 1, 10 mg/kg bw, F
  AUC0-24hr Ratio: 1
  Cmax Ratio: 1
[2]; Day 1, 10 mg/kg bw, M
  AUC0-24hr Ratio: 1
  Cmax Ratio: 1
[2]; Day 1, 30 mg/kg bw, F
  AUC0-24hr Ratio: 1.11
  Cmax Ratio: 0.55
[2]; Day 1, 30 mg/kg bw, M
  AUC0-24hr Ratio: 6.62
  Cmax Ratio: 7.06
[2]; Day 1, 100 mg/kg bw, F
  AUC0-24hr Ratio: 23.4
  Cmax Ratio: 22.8
[2]; Day 1, 100 mg/kg bw, M
  AUC0-24hr Ratio: 48.3
  Cmax Ratio: 61.8
[2]; Day 28, 10 mg/kg bw, F
  AUC0-24hr Ratio: 1
  Cmax Ratio: 1
[2]; Day 28, 10 mg/kg bw, M
  AUC0-24hr Ratio: 1
  Cmax Ratio: 1
[2]; Day 28, 30 mg/kg bw, F
  AUC0-24hr Ratio: 6.90
  Cmax Ratio: 4.85
[2]; Day 28, 30 mg/kg bw, M
  AUC0-24hr Ratio: 10.4
  Cmax Ratio: 5.67
[2]; Day 28, 100 mg/kg bw, F
  AUC0-24hr Ratio: 68.6
  Cmax Ratio: 57.2
[2]; Day 28, 100 mg/kg bw, M
  AUC0-24hr Ratio: 71.1
  Cmax Ratio: 33.6
[2]; [8]
  AUC(0-t): 11.4 ± 11.1 ng·h/mL
  Cmax: 15.6 ± 17 ng/mL
  Tmax: 0.5 h
[2]; [9]
  AUC(0-t): 12.6 ± 2.8 ng·h/mL
  Cmax: 8.6 ± 2.6 ng/mL
  Tmax: 0.5 h
[2]; female, Sprague-Dawley (Crl:CD(SD)), 30 mg/kg, Day 28, 30 mg/kg bw, F
  Tmax: 1 h
[2]; female, Sprague-Dawley (Crl:CD(SD)), 30 mg/kg, t1/2, Day 1, 30 mg/kg bw, F
  half-life: 0.95 ± 0.48 h
[2]; female, Sprague-Dawley (Crl:CD(SD)), 30 mg/kg, t1/2, Day 28, 30 mg/kg bw, F
  half-life: 2.16 ± 1.3 h
[2]; [10]
  AUC(0-t): 267 ± 174 ng·h/mL
  Cmax: 356 ± 256 ng/mL
  Tmax: 0.5 h
[2]; [11]
  AUC(0-t): 144 ± 45.1 ng·h/mL
  Cmax: 74.4 ± 31.7 ng/mL
  Tmax: 1 h
[2]; female, Sprague-Dawley (Crl:CD(SD)), 100 mg/kg, t1/2, Day 1, 100 mg/kg bw, F
  half-life: 0.97 ± 0.36 h
[2]; female, Sprague-Dawley (Crl:CD(SD)), 100 mg/kg, t1/2, Day 28, 100 mg/kg bw, F
  half-life: 0.98 ± 0.1 h
[2]; [12]
  AUC(0-t): 2.1 ± 1.9 ng·h/mL
  Cmax: 1.3 ± 1.3 ng/mL
  Tmax: 1 h
[2]; [13]
  AUC(0-t): 14.5 ± 4.3 ng·h/mL
  Cmax: 6.3 ± 3.2 ng/mL
[2]; [14]
  AUC(0-t): 3.9 ± 0.8 ng·h/mL
  Cmax: 3.2 ± 1.3 ng/mL
  Tmax: 0.5 h
[2]; [15]
  AUC(0-t): 1.5 ± 0.6 ng·h/mL
  Cmax: 1.2 ± 0.3 ng/mL
  Tmax: 1.67 h
[2]; male, Sprague-Dawley (Crl:CD(SD)), 10 mg/kg, t1/2, Day 1, 10 mg/kg bw, M
  half-life: 0.9 ± 0.23 h
[2]; [16]
  AUC(0-t): 25.8 ± 4.3 ng·h/mL
  Cmax: 22.6 ± 10.5 ng/mL
  Tmax: 0.5 h
[2]; male, Sprague-Dawley (Crl:CD(SD)), 30 mg/kg, t1/2, Day 1, 30 mg/kg bw, M
  half-life: 1.16 ± 0.46 h
[2]; [17]
  AUC(0-t): 188 ± 78.8 ng·h/mL
  Cmax: 198 ± 98.5 ng/mL
  Tmax: 0.5 h
[2]; [18]
  AUC(0-t): 107 ± 41.6 ng·h/mL
  Cmax: 40.3 ± 20.5 ng/mL
  Tmax: 1 h
[2]; male, Sprague-Dawley (Crl:CD(SD)), 100 mg/kg, t1/2, Day 1, 100 mg/kg bw, M
  half-life: 1.04 ± 0.04 h
[2]; male, Sprague-Dawley (Crl:CD(SD)), 100 mg/kg, t1/2, Day 28, 100 mg/kg bw, M
  half-life: 1.39 ± 0.28 h
[2]; [19]
  AUC(0-t): 15.6 ± 2.7 ng·h/mL
  Cmax: 6.8 ± 2.3 ng/mL
  Tmax: 1 h
[2]; male, Sprague-Dawley [Crl:CD(SD)], 30 mg/kg, t1/2, Day 28, 30 mg/kg bw, M
  half-life: 1.42 ± 0.28 h
[3]; beginning of the treatment period
  dose levels with visible precipitate in treatment medium: ≥ 322 µg/mL
[3]; non-activated 20-h exposure
  dose with substantial toxicity (at least 50% reduction in mitotic index): ≥ 263 µg/mL
[3]; non-activated and S9-activated 4-h exposure
  dose with substantial toxicity (at least 50% reduction in mitotic index): ≥ 789 µg/mL
[4]; 10 min
  % MS (EIC) Peak Area: 86.9%
[4]; 20 min
  % MS (EIC) Peak Area: 70.6%
[4]; 60 min
  % MS (EIC) Peak Area: ~22.6%
[5]
  parent compound as % of the total peak area: less than 1%
[6]; 10 min
  % MS (EIC) Peak Area: 36.4%
[6]; 20 min
  % MS (EIC) Peak Area: 1.93%
[7]; female, iv, 1 mg/kg
  AUC(0-t): 1730 ± 376 ng·h/mL
  Cmax: 3940 ± 1070 ng/mL
  Tmax: 0.03 h
  Vd: 2.82 L/kg
  clearance: 7.9 mL/min/kg
  half-life: 4.33 ± 1.65 h
[7]; female, po
  bioavailability: 0.09 to 0.1%
[7]; female, po, 10 mg/kg
  AUC(0-t): 15.2 ± 11.2 ng·h/mL
  Cmax: 10.5 ± 13.9 ng/mL
  Tmax: 0.25 h
  bioavailability: 0.09%
  half-life: 0.96 ± 0.3 h
[7]; female, po, 30 mg/kg
  AUC(0-t): 49.5 ± 31.7 ng·h/mL
  Cmax: 55.4 ± 43.9 ng/mL
  Tmax: 0.25 h
  bioavailability: 0.1%
  half-life: 1.82 ± 2.12 h
[7]; female, po, 100 mg/kg
  AUC(0-t): 175 ± 169 ng·h/mL
  Cmax: 102 ± 124 ng/mL
  Tmax: 1.67 h
  bioavailability: 0.1%
  half-life: 1.03 ± 0.32 h
[7]; iv 1 mg/kg
  ratio of female/male AUC0-24hr: 1.02
  ratio of female/male Cmax: 1.08
[7]; iv, females
  CL as % of hepatic blood flow: 14.4%
[7]; iv, males
  CL as % of hepatic blood flow: 13.9%
[7]; male, iv, 1 mg/kg
  AUC(0-t): 1690 ± 416 ng·h/mL
  Cmax: 3650 ± 1180 ng/mL
  Tmax: 0.03 h
  Vd: 3.47 L/kg
  clearance: 7.65 mL/min/kg
  half-life: 5.38 ± 2.16 h
[7]; male, po
  bioavailability: 0.04 to 0.1%
[7]; male, po, 10 mg/kg
  AUC(0-t): 11.3 ± 10 ng·h/mL
  Cmax: 19.4 ± 24 ng/mL
  Tmax: 0.25 h
  bioavailability: 0.07%
  half-life: 1.38 ± 1.28 h
[7]; male, po, 30 mg/kg
  AUC(0-t): 20.6 ± 3.7 ng·h/mL
  Cmax: 11.9 ± 0.6 ng/mL
  Tmax: 0.25 h
  bioavailability: 0.04%
  half-life: 1.78 ± 0.69 h
[7]; male, po, 100 mg/kg
  AUC(0-t): 175 ± 57.8 ng·h/mL
  Cmax: 52.3 ± 12 ng/mL
  Tmax: 0.83 h
  bioavailability: 0.1%
  half-life: 2.24 ± 1.09 h
[7]; [20]
  AUC0-24hr Ratio: 1
  Cmax Ratio: 1
[7]; oral gavage 10 mg/kg bw, male
  AUC0-24hr Ratio: 1
  Cmax Ratio: 1
[7]; [21]
  AUC0-24hr Ratio: 3.26
  Cmax Ratio: 5.28
[7]; oral gavage 30 mg/kg bw, male
  AUC0-24hr Ratio: 1.82
  Cmax Ratio: 0.61
[7]; [22]
  AUC0-24hr Ratio: 11.5
  Cmax Ratio: 9.68
[7]; oral gavage 100 mg/kg bw, male
  AUC0-24hr Ratio: 15.5
  Cmax Ratio: 2.70
